Assay results collected from several papers.
Each line is one published result; the experiments were not run side by side.
PIK3CA: Phosphatidylinositol 4,5-bisphosphate 3-kinase catalytic subunit alpha isoform (PIK3CA, Homo sapiens, UniProt P42336)
PIK3CB: Phosphatidylinositol 4,5-bisphosphate 3-kinase catalytic subunit beta isoform (PIK3CB, Homo sapiens, UniProt P42338)
KDR: Vascular endothelial growth factor receptor 2 (KDR, Homo sapiens, UniProt P35968)

Compound	target	test	IC50 [nM]
Cc1nc2c(F)cc(-c3ccnc(Nc4ccc5c(=O)cc(N6CCOCC6)oc5c4)n3)cc2n1C(C)C	PIK3CA	enzyme activity, inhibitor, radiometric	2130
Cc1cccc(N=C2C(=O)Nc3ccccc32)c1	PIK3CB	enzyme activity, inhibitor, ADP detection	134
CC(C)C[C@H](NC(=O)[C@@H](NC(=O)N[C@@H](Cc1ccccc1)C(=O)O)[C@@H]1CCN=C(N)N1)C(=O)N[C@H](C=O)Cc1ccccc1	Cathepsin G (CTSG, Homo sapiens, UniProt P08311)	enzyme activity, inhibitor	4190
COc1cc(N=C2C(=O)N(Cc3ccccc3)c3ccccc32)cc(OC)c1	PIK3CA	enzyme activity, inhibitor, ADP detection	7.31
O=[N+]([O-])c1ccc(O)c(C=NNc2ccc(Br)cc2)c1	KDR	enzyme activity, inhibitor, ATP luminescence	12600
COc1ccc(-c2cc(=O)c3c(O)cc(O[C@@H]4O[C@H](CO[C@@H]5O[C@@H](C)[C@H](O)[C@@H](O)[C@H]5O)[C@@H](O)[C@H](O)[C@H]4O)cc3o2)cc1O	KDR	enzyme activity, inhibitor, TR-FRET	32700
COc1ccc(-c2oc3cc(Nc4ncc5cc(C(=O)N(C)C)n(C6CCCC6)c5n4)ccc3c(=O)c2F)cc1	PIK3CA	enzyme activity, inhibitor, radiometric	> 10000
COc1ccc(Nc2nc(Nc3ccc4ncccc4c3)nc(N3CCOCC3)n2)cc1	PIK3CA	enzyme activity, inhibitor, ADP detection	1290
O=C(O)[C@H]1O[C@@H](Oc2cc3oc(-c4ccc(O)cc4)cc(=O)c3c(O)c2O)[C@H](O)[C@@H](O)[C@@H]1O	KDR	enzyme activity, inhibitor, TR-FRET	8350
O=C(O)CC[C@H](NC(=O)N[C@@H](CCCCNC(=O)[C@H](Cc1ccc2ccccc2c1)NC(=O)[C@H]1CC[C@H](CNC(=O)CN2CCN(CC(=O)O)CCN(CC(=O)O)CCN(CC(=O)O)CC2)CC1)C(=O)O)C(=O)O	Glutamate carboxypeptidase 2 (FOLH1, Homo sapiens, UniProt Q04609)	ligand displacement in cells, radioligand	7.8
O=C1C(=Nc2ccc(Cl)cc2Br)c2ccccc2N1Cc1ccc(Br)cc1	PIK3CB	enzyme activity, inhibitor, ADP detection	34.4
O=[N+]([O-])c1cc(Br)c(O)c(C=NNc2ccc(Br)cc2)c1	KDR	enzyme activity, inhibitor, ATP luminescence	7070
CN(C)C(=O)c1cc2cnc(Nc3ccc(-c4cccc5c(=O)cc(N6CCOCC6)oc45)c(F)c3)nc2n1C1CCCC1	PIK3CA	enzyme activity, inhibitor, radiometric	182
O=[N+]([O-])c1cc(I)c(O)c(C=NNc2ccc(Br)cc2)c1	KDR	enzyme activity, inhibitor, ATP luminescence	6520
CN(C)C(=O)c1cc2cnc(Nc3cncc(-c4ccc5c(=O)cc(N6CCOCC6)oc5c4)c3)nc2n1C1CCCC1	PIK3CA	enzyme activity, inhibitor, radiometric	260
Cc1cccc(N=C2C(=O)N(Cc3ccccc3)c3ccccc32)c1	PIK3CA	enzyme activity, inhibitor, ADP detection	8.64
CN(C)C(=O)c1cc2cnc(Nc3ccc(-c4cccc5c(=O)cc(N6CCNCC6)oc45)cc3)nc2n1C1CCCC1	PIK3CA	enzyme activity, inhibitor, radiometric	> 10000
O=[N+]([O-])c1cc(Br)c(O)c(C=NNc2ccccc2)c1	KDR	enzyme activity, inhibitor, ATP luminescence	5400
CCc1ccc(N=C2C(=O)Nc3ccccc32)cc1	PIK3CB	enzyme activity, inhibitor, ADP detection	270
COc1ccc(-c2cc(=O)c3cccc(Nc4ncc5cc(C(=O)N(C)C)n(C6CCCC6)c5n4)c3o2)cc1	PIK3CA	enzyme activity, inhibitor, radiometric	> 10000
O=C1C(=Nc2ccccc2I)c2ccccc2N1Cc1ccc(Br)cc1	PIK3CB	enzyme activity, inhibitor, ADP detection	435
O=[N+]([O-])c1ccc(O)c(C=NNc2ccc(C(F)(F)F)cc2)c1	KDR	enzyme activity, inhibitor, ATP luminescence	20700
Cc1c(N2CCOCC2)oc2c(-c3ccc(Nc4ncc5cc(C(=O)N(C)C)n(C6CCCC6)c5n4)cc3F)cccc2c1=O	PIK3CA	enzyme activity, inhibitor, radiometric	> 10000
Cc1ccc(CN2C(=O)C(=Nc3cccc(Cl)c3)c3ccccc32)cc1	PIK3CA	enzyme activity, inhibitor, ADP detection	27.6
CN(C)C(=O)c1cc2cnc(Nc3ccc(-c4ccc5c(=O)cc(N6CCNCC6)oc5c4)cc3)nc2n1C1CCCC1	PIK3CA	enzyme activity, inhibitor, radiometric	> 10000
Cc1ccc(CN2C(=O)C(=Nc3c(C(C)C)cccc3C(C)C)c3ccccc32)cc1	PIK3CA	enzyme activity, inhibitor, ADP detection	319
O=[N+]([O-])c1cc(I)c(O)c(C=NNc2ccccc2)c1	KDR	enzyme activity, inhibitor, ATP luminescence	4970
